From article PMC11375721 (ACS Omega, 2024)
Values belong to the substance of their own block, whether it stands above or below them.

Legend:
[1] = system: A549-PDL1 xenografts; assay: In vivo pretargeting biodistribution; set-up: species or system mice; conditions: 1 h after [^18F]PEG12-Tz, n = 3
Procedure, shortened: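 Male BALB/c nude mice (4–6 weeks, 13–18 g) received 5 × 10^6 A549-PDL1 and A549 cells in PBS subcutaneously behind the right armpit and were used once tumors reached 5–10 mm. Durvalumab-TCO or atezolizumab-TCO (300 μg in 150 μL PBS) was given i.v. by tail vein. After 24, 48 or 72 h, [18F]PEG12-Tz (1.85 MBq) was given i.v. Mice were killed 1 h later, and organs were weighed, γ-counted and expressed as %ID/g; n = 3. Controls: radioligand alone; blocking by co-injection of 50-fold molar excess atezolizumab plus 50 μg unlabeled tetrazine.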

[2] = system: A549-PDL1 cells; assay: Cellular uptake and internalization; assay type: cell-based
Procedure, shortened: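 A549 cells stably transfected with PD-L1 by lentiviral infection, grown in RPMI-1640 with 15% FBS at 37 °C, 5% CO2. Cells were incubated with in vitro ligated [18F]Tz-TCO-antibody for 30, 60, 120 and 180 min at 37 °C, then washed twice in ice-cold PBS. Surface activity was stripped with glycine HCl (1 mol/L, pH 2.2) for 10 min at 37 °C. The lysate gave the internalized fraction; washes plus lysate gave total uptake, γ-counted. Three experiments, each in triplicate.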

[3] = target: PD-L1 (Homo sapiens, UniProt Q9NZQ7); assay: Saturation binding on A549-PDL1 cells; conditions: 37 °C, 1 h
Procedure, shortened: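 Antibody-TCO was ligated with [18F]Tz in PBS (pH 7) at room temperature, and the purified conjugate was added at 0.08–10 nM to A549-PDL1 cells (2 × 10^5/well) for 1 h at 37 °C. Nonspecific binding used 100-fold excess unlabeled antibody added 1 h beforehand. Cell-bound activity was γ-counted. Each condition was run in triplicate, and Kd came from one-site specific-binding nonlinear regression.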

[4] = Estimated human dosimetry
Procedure, shortened: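 Male nude mice bearing A549-PDL1 xenografts were imaged by micro-PET/CT under 2–3% isoflurane on a heating pad, with OSEM reconstruction and %ID/g quantification. Pretargeted arm: atezolizumab-TCO 300 μg i.v., then 48 h later the 18F-tetrazine (3.7 MBq) i.v. Direct arm: [18F]Tz-TCO-atezolizumab 7.4 MBq/mouse i.v., imaged at 1, 2, 4, 6 and 8 h. Mouse data were extrapolated to human organ doses.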

[5] = system: A549-PDL1 xenografts; assay: Pretargeted micro-PET/CT imaging; assay type: in vivo, mice; conditions: for A549-PDL1 tumor uptake (PET): 1 h postinjection of [^18F]PEG12-Tz
[6] = biodistribution, 24 h after antibody-TCO 300 μg

PD-L1, sequence (Q9NZQ7 19-290): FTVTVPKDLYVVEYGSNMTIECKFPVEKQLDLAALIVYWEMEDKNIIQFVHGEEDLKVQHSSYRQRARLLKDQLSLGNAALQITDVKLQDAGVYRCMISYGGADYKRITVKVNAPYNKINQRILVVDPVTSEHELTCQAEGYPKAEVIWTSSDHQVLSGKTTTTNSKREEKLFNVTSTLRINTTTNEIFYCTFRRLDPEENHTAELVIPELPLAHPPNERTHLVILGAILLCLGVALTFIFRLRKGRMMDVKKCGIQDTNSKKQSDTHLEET

Substance: durvalumab-TCO: durvalumab (anti-PD-L1 antibody) modified with TCO-PEG4-NHS Ester, average 12 TCO per antibody
- A549-PDL1 tumor uptake ([1]; 24 h after antibody-TCO 300 μg): 2.52 ± 0.16 % ID/g
- blood uptake ([1]; 24 h after antibody-TCO 300 μg): 8.80 ± 0.50 % ID/g
- lung uptake ([1]; 24 h after antibody-TCO 300 μg): 7.06 ± 1.90 % ID/g
- A549-PDL1 tumor uptake ([1]; 48 h after antibody-TCO 300 μg): 1.91 ± 0.38 % ID/g
- A549-PDL1 tumor uptake ([1]; 72 h after antibody-TCO 300 μg): 1.60 ± 0.23 % ID/g
- tumor/blood [1, 6]: 0.29
- tumor/muscle [1, 6]: 3.51

- Kd [3]: 2.39 nM
Substance: [^18F]Tz-TCO-durvalumab: in vitro ligation product of [^18F]Tz with durvalumab-TCO
- cellular uptake ([2]; 30 min): 5.13 % ID/10^6 cells
- cellular uptake ([2]; 180 min): 8.40 % ID/10^6 cells
- internalization rate ([2]; 180 min): 73.2%

Substance: atezolizumab pretargeted: pretargeting pair: atezolizumab-TCO injected first, [^18F]PEG12-Tz 24-72 h later, ligated in vivo
- A549-PDL1 tumor uptake ([1]; 24 h after antibody-TCO 300 μg): 1.16 ± 0.06 % ID/g
- blood uptake ([1]; 24 h after antibody-TCO 300 μg): 1.72 ± 0.09 % ID/g
- bone uptake ([1]; 24 h after antibody-TCO 300 μg): 0.38 ± 0.07 % ID/g
- brain uptake ([1]; 24 h after antibody-TCO 300 μg): 0.06 ± 0.01 % ID/g
- gall bladder uptake ([1]; 24 h after antibody-TCO 300 μg): 0.94 ± 0.11 % ID/g
- heart uptake ([1]; 24 h after antibody-TCO 300 μg): 0.93 ± 0.05 % ID/g
- intestine uptake ([1]; 24 h after antibody-TCO 300 μg): 0.51 ± 0.12 % ID/g
- kidney uptake ([1]; 24 h after antibody-TCO 300 μg): 2.04 ± 0.09 % ID/g
- liver uptake ([1]; 24 h after antibody-TCO 300 μg): 0.87 ± 0.08 % ID/g
- lung uptake ([1]; 24 h after antibody-TCO 300 μg): 1.78 ± 0.34 % ID/g
- muscle uptake ([1]; 24 h after antibody-TCO 300 μg): 0.26 ± 0.04 % ID/g
- spleen uptake ([1]; 24 h after antibody-TCO 300 μg): 0.71 ± 0.04 % ID/g
- stomach uptake ([1]; 24 h after antibody-TCO 300 μg): 0.40 ± 0.16 % ID/g
- A549-PDL1 tumor uptake ([1]; 48 h after antibody-TCO 300 μg): 1.65 ± 0.29 % ID/g
- blood uptake ([1]; 48 h after antibody-TCO 300 μg): 1.86 ± 0.15 % ID/g
- bone uptake ([1]; 48 h after antibody-TCO 300 μg): 0.28 ± 0.02 % ID/g
- brain uptake ([1]; 48 h after antibody-TCO 300 μg): 0.05 ± 0.01 % ID/g
- gall bladder uptake ([1]; 48 h after antibody-TCO 300 μg): 0.94 ± 0.24 % ID/g
- heart uptake ([1]; 48 h after antibody-TCO 300 μg): 1.02 ± 0.14 % ID/g
- intestine uptake ([1]; 48 h after antibody-TCO 300 μg): 0.62 ± 0.22 % ID/g
- kidney uptake ([1]; 48 h after antibody-TCO 300 μg): 2.82 ± 0.52 % ID/g
- liver uptake ([1]; 48 h after antibody-TCO 300 μg): 0.96 ± 0.18 % ID/g
- lung uptake ([1]; 48 h after antibody-TCO 300 μg): 1.65 ± 0.11 % ID/g
- muscle uptake ([1]; 48 h after antibody-TCO 300 μg): 0.31 ± 0.08 % ID/g
- spleen uptake ([1]; 48 h after antibody-TCO 300 μg): 0.71 ± 0.12 % ID/g
- stomach uptake ([1]; 48 h after antibody-TCO 300 μg): 0.37 ± 0.06 % ID/g
- A549-PDL1 tumor uptake ([1]; 72 h after antibody-TCO 300 μg): 0.90 ± 0.23 % ID/g
- blood uptake ([1]; 72 h after antibody-TCO 300 μg): 1.48 ± 0.50 % ID/g
- bone uptake ([1]; 72 h after antibody-TCO 300 μg): 0.38 ± 0.03 % ID/g
- brain uptake ([1]; 72 h after antibody-TCO 300 μg): 0.05 ± 0.01 % ID/g
- gall bladder uptake ([1]; 72 h after antibody-TCO 300 μg): 0.63 ± 0.21 % ID/g
- heart uptake ([1]; 72 h after antibody-TCO 300 μg): 0.74 ± 0.28 % ID/g
- intestine uptake ([1]; 72 h after antibody-TCO 300 μg): 0.55 ± 0.15 % ID/g
- kidney uptake ([1]; 72 h after antibody-TCO 300 μg): 2.22 ± 0.37 % ID/g
- liver uptake ([1]; 72 h after antibody-TCO 300 μg): 0.71 ± 0.16 % ID/g
- lung uptake ([1]; 72 h after antibody-TCO 300 μg): 0.92 ± 0.06 % ID/g
- muscle uptake ([1]; 72 h after antibody-TCO 300 μg): 0.29 ± 0.06 % ID/g
- spleen uptake ([1]; 72 h after antibody-TCO 300 μg): 0.81 ± 0.13 % ID/g
- stomach uptake ([1]; 72 h after antibody-TCO 300 μg): 0.32 ± 0.11 % ID/g
- lowering of total effective dose versus [^18F]Tz-TCO-atezolizumab ([4]; estimated human): over 7.5 fold
- effective internal radiation dose ([4]; for men, as printed in main text): 1.15 × 10^–3 μSv/MBq
- A549-PDL1 tumor uptake (PET) ([5]; 24 h interval): 0.79 ± 0.06 % ID/g
- A549-PDL1 tumor uptake (PET) ([5]; 48 h interval): 0.94 ± 0.16 % ID/g
- A549-PDL1 tumor uptake (PET) ([5]; 72 h interval): 0.41 ± 0.04 % ID/g
- accumulation in A549-PDL1 tumors under blocking ([5]; co-injection of unmodified anti-PD-L1 antibody or unlabeled tetrazine): could be blocked
